Experimental data taken from ChEMBL document CHEMBL1800065, “Enhanced stability and intracellular accumulation of quercetin by protection of the chemically or metabolically susceptible hydroxyl groups with a pivaloxymethyl (POM) promoiety” (J Med Chem, 2010).
≈ marks a conversion by molar mass, not a printed value. Calls of active or inactive are those of the source. The calls are words filed in the database; no cut-off is given here.

How the values were obtained:
[1] = Chemical stability of the compound in buffer at pH 2 assessed as half life by HPLC analysis; assay type: physicochemical
Method in brief: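 Compound incubated in pH 2.0 buffer without antioxidant stabiliser. Remaining parent followed by HPLC to derive the half-life.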

[2] = Chemical stability of the compound in PBS buffer at pH 7.4 assessed as half life by HPLC analysis; assay type: physicochemical
Method in brief: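 Compound at 50 μM in PBS pH 7.4 at 37 °C, no stabilizer. Aliquots taken at 0–360 min and analysed by C-18 reverse-phase HPLC with UV detection at 340 nm and an acetonitrile/0.1% formic acid gradient. Half-life derived from the time course.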

[3] = Chemical stability of the compound in cell-free DMEM culture media assessed as half life by HPLC analysis in presence of FBS; assay type: physicochemical; conditions: cell-free DMEM culture medium with FBS
Method in brief: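 50 μM in FBS-supplemented DMEM, diluted from 10 mM DMSO stock, no ascorbic acid, cell-free, 37 °C and 5% CO₂. Media sampled at time points up to 24 h and stored at −80 °C. Half-life determined by HPLC.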

DU-145 = experiment: Antiproliferative activity against human DU145 cells after 24 hrs by MTT assay; assay type: functional, cell-based; conditions: DU-145, 24 h
Method in brief: (§1)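 Cells seeded at 5 × 10³ per well in complete DMEM and grown 1 day at 37 °C, 5% CO₂. Compounds in DMSO diluted to 0.1–50 μM in medium, no ascorbic acid added. […] Each experiment run in triplicate and repeated three times.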

HS27 = experiment: Antiproliferative activity against human HS27 cells after 24 hrs by MTT assay; assay type: cell-based; conditions: HS27, 24 h; method in brief: as §1
HCT-116 [4] = experiment: Antiproliferative activity against human HCT116 cells after 24 hrs by MTT assay in presence of antioxidative stabilizer ascorbic acid; assay type: functional, cell-based
Method in brief: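 HCT116 cells seeded at 5 × 10³ cells/well in complete DMEM and grown 1 day (37 °C, 5% CO₂). Compounds were dissolved in DMSO and diluted to 0.1–50 μM in medium containing ascorbic acid. Viability read by MTT after 24 h; triplicate wells, three independent repeats.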

MCF7 [5] = experiment: Cell cycle arrest in human MCF7 cells assessed as decrease in accumulation at G0/G1 phase at 30 uM after 12 hrs by propidium iodide staining based flow cytometric analysis relative to quercetin; assay type: functional; parameters: scale not given: the % may be the effect or the level left
Method in brief: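 MCF-7 cells seeded in 35 mm dishes at 10⁵ cells and grown 12 h at 37 °C, 5% CO₂. Treated 12 h with conjugate at 30 μM, quercetin or 1% DMSO control. Propidium iodide staining, flow cytometry, percentage of cells in each phase.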

MCF7 [6] = experiment: Cell cycle arrest in human MCF7 cells assessed as increase in accumulation at S phase at 30 uM after 14 hrs by propidium iodide staining based flow cytometric analysis relative to quercetin; assay type: functional
MCF7 [7] = experiment: Cell cycle arrest in human MCF7 cells assessed as increase in apoptotic cells in sub-G1 phase at 30 uM after 14 hrs by propidium iodide staining based flow cytometric analysis relative to quercetin; assay type: functional
[8] = Aqueous solubility of the compound in PBS assessed as forward light scattering by compound by microplate neplhelometric analysis; assay type: physicochemical
Method in brief: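 Nephelometric solubility. DMSO stocks diluted in PBS (pH 7.4), 1% DMSO final, to 5–500 μM. Forward light scattering read in microplates to find the highest concentration free of scatter.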

[9] = Solubility of the compound in DMEM media assessed as forward light scattering by compound by microplate neplhelometric analysis; assay type: physicochemical; conditions: DMEM medium
Method in brief: (§2)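 Stocks in DMSO diluted to final 5–500 μM in DMEM, with or without FBS, at 1% DMSO. Forward light scattering measured by laser microplate nephelometry; solubility limit taken from the onset of scattering.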

[10] = Solubility of the compound in cell-free DMEM media assessed as forward light scattering by compound by microplate neplhelometric analysis in presence of FBS; assay type: physicochemical; conditions: cell-free DMEM medium with FBS; method in brief: as §2
HCT-116 [11] = experiment: Cellular uptake in human HCT116 cells assessed a bright fluorescence light at 5 uM after 1 hr by fluorescence microscopic analysis; assay type: ADME, cell-based; conditions: hct-116, 1 h
HCT-116 [12] = experiment: Cellular uptake in human HCT116 cells assessed a bright fluorescence light at 5 uM after 12 hrs by fluorescence microscopic analysis; assay type: ADME, cell-based; conditions: hct-116, 12 h
MCF7 [13] = experiment: Cellular uptake in human MCF7 cells assessed as compound remaining in culture media at 10 uM after 1 hr by HPLC-mass spectrophotometric analysis; assay type: ADME, cell-based; conditions: mcf7, 1 h
Method in brief: (§3)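 Cells (MCF-7 or Huh-7) seeded at 10⁵ cells/well and grown 24 h (37 °C, 5% CO₂), then exposed to 10 μM compound. Media and washed, trypsinised, sonicated and filtered lysates analysed by HPLC at 1 and 12 h. Peaks collected and identified by MALDI-TOF MS; content given as percentage of integrated HPLC peak area.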

MCF7 [14] = experiment: Cellular uptake in human MCF7 cells assessed as compound remaining in culture media at 10 uM after 12 hrs by HPLC-mass spectrophotometric analysis; assay type: ADME, cell-based; conditions: mcf7, 12 h; method in brief: as §3
MCF7 [15] = experiment: Cellular uptake in human MCF7 cells assessed as compound remaining in cell lysates at 10 uM after 1 hr by HPLC-mass spectrophotometric analysis; assay type: ADME, cell-based, Lysate; conditions: mcf7, 1 h; method in brief: as §3
MCF7 [16] = experiment: Cellular uptake in human MCF7 cells assessed as compound remaining in cell lysates at 10 uM after 12 hr by HPLC-mass spectrophotometric analysis; assay type: ADME, cell-based, Lysate; conditions: mcf7, 12 h; method in brief: as §3
Huh-7 [17] = experiment: Cellular uptake in human HuH7 cells assessed as compound remaining in culture media at 10 uM after 1 hrs by HPLC-mass spectrophotometric analysis; assay type: ADME, cell-based; conditions: huh-7, 1 h
Huh-7 [18] = experiment: Cellular uptake in human HuH7 cells assessed as compound remaining in cell lysate at 10 uM after 1 hr by HPLC-mass spectrophotometric analysis; assay type: ADME, cell-based; conditions: huh-7, 1 h
MCF7 [19] = experiment: Antiproliferative activity against human MCF7 cells after 24 hrs by MTT assay; assay type: functional, cell-based; conditions: MCF7, 24 h; method in brief: as §1
HCT-116 [20] = experiment: Antiproliferative activity against human HCT116 cells after 24 hrs by MTT assay; assay type: functional, cell-based; conditions: HCT-116, 24 h; method in brief: as §1
[21] = Permeability of the compound measured on donor plate of PAMPA membrane at 50 uM after 1 hr by HPLC analysis; assay type: ADME
Method in brief: (§4)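 Precoated PVDF PAMPA plate warmed to room temperature for 30 min. Donor held 50 μM compound in PBS with 5% DMSO; acceptor held PBS. Assembly incubated at room temperature for 1 and 5 h. Donor and acceptor aliquots analysed by HPLC; distribution given as percentage of integrated peak area.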

[22] = Permeability of the compound measured on donor plate of PAMPA membrane at 50 uM after 5 hrs by HPLC analysis; assay type: ADME; method in brief: as §4
[23] = Permeability of the compound measured on acceptor plate of PAMPA membrane at 50 uM after 1 hr by HPLC analysis; assay type: ADME; method in brief: as §4
[24] = Permeability of the compound measured on acceptor plate of PAMPA membrane at 50 uM after 5 hrs by HPLC analysis; assay type: ADME; method in brief: as §4
HCT-116 [25] = experiment: Cellular uptake in human HCT116 cells assessed a bright fluorescence light at 5 uM after 12 hr by fluorescence microscopic analysis in presence of P-glycoprotein inhibitor verapamil; assay type: ADME, cell-based; conditions: hct-116, 12 h
HCT-116 [26] = experiment: Cellular uptake in human HCT116 cells assessed a bright fluorescence light at 5 uM after 12 hr by fluorescence microscopic analysis in presence of […]; assay type: ADME, cell-based; conditions: hct-116, 12 h
[27] = Chemical stability of the compound in water assessed as half life by HPLC analysis; assay type: physicochemical
[28] = Half life in blood of cancer patient at 400 mg/kg, iv by HPLC analysis; assay type: ADME, organism-based; parameters: dose 400 mg/kg, route intravenous; conditions: human
MCF7 [29] = experiment: Cell cycle arrest in human MCF7 cells assessed as decrease in accumulation at G0/G1 phase at 50 uM after 12 hrs by propidium iodide staining based flow cytometric analysis relative to untreated control; assay type: functional; parameters: scale not given: the % may be the effect or the level left
MCF7 [30] = experiment: Cell cycle arrest in human MCF7 cells assessed as increase in accumulation at S phase at 50 uM after 14 hrs by propidium iodide staining based flow cytometric analysis relative to untreated control; assay type: functional
Huh-7 [31] = experiment: Cellular uptake in human HuH7 cells assessed as intracellular accumulation at 10 uM after 12 hrs by HPLC-mass spectrophotometric analysis; assay type: ADME, cell-based; conditions: huh-7, 12 h; method in brief: as §3
Huh-7 [32] = experiment: Cellular uptake in human HuH7 cells assessed as quercetin-sulphate accumulation at 10 uM after 12 hrs by HPLC-mass spectrophotometric analysis; assay type: ADME, cell-based; conditions: huh-7, 12 h; method in brief: as §3
Huh-7 [33] = experiment: Cellular uptake in human HuH7 cells assessed as methyl-quercetin accumulation at 10 uM after 12 hrs by HPLC-mass spectrophotometric analysis; assay type: ADME, cell-based; conditions: huh-7, 12 h; method in brief: as §3
MCF7 [34] = experiment: Cellular uptake in human MCF7 cells assessed as formation of quercetin sulphate in cell lysates at 10 uM after 12 hrs by HPLC-mass spectrophotometric analysis; conditions: mcf7, 12 h
MCF7 [35] = experiment: Cellular uptake in human MCF7 cells assessed as formation of oxidised quercetin in cell lysates at 10 uM after 12 hrs by HPLC-mass spectrophotometric analysis; conditions: mcf7, 12 h
MCF7 [36] = experiment: Cellular uptake in human MCF7 cells assessed as formation of methylated quercetin in cell lysates at 10 uM after 12 hrs by HPLC-mass spectrophotometric analysis; conditions: mcf7, 12 h
MCF7 [37] = experiment: Cellular uptake in human MCF7 cells assessed as formation of quercetin glucuronide in cell lysates at 10 uM after 12 hrs by HPLC-mass spectrophotometric analysis; conditions: mcf7, 12 h

CC(C)(C)C(=O)OCOc1cc(O)c2c(=O)c(O)c(-c3ccc(O)c(O)c3)oc2c1
half-life [1]: 7 h | half-life [2]: > 72 h | half-life [3]: 4 h | EC50 (DU-145): 10 µM | EC50 (HS27): > 100 µM | Activity (HCT-116 [4]): Active | Activity (MCF7 [5]): 10% | Activity (MCF7 [6]): 120% | Activity (MCF7 [7]): Active | solubility kinetic [8]: 5 µM (≈ 2.08 µg/mL) | solubility kinetic [9]: 50 µM (≈ 20.8 µg/mL) | solubility kinetic [10]: 200 µM | Drug uptake (HCT-116 [11]): Active | Drug uptake (HCT-116 [12]): Active | Drug uptake (MCF7 [13]): 62% | Drug uptake (MCF7 [14]): 12% | Drug uptake (MCF7 [15]): 21% | Drug uptake (MCF7 [16]): 4% | Drug uptake (Huh-7 [17]): Active | Drug uptake (Huh-7 [18]): Active | EC50 (MCF7 [19]): 20 µM | EC50 (HCT-116 [20]): 36 µM

CC(C)(C)C(=O)OCOc1c(-c2ccc(O)c(O)c2)oc2cc(O)cc(O)c2c1=O
half-life [1]: 20 h | half-life [2]: > 72 h | half-life [3]: 52 h | EC50 (DU-145): > 100 µM | EC50 (HS27): > 100 µM | solubility kinetic [8]: 100 µM (≈ 41.6 µg/mL) | solubility kinetic [9]: 100 µM (≈ 41.6 µg/mL) | solubility kinetic [10]: > 400 µM | Drug uptake (HCT-116 [11]): Not Active | Drug uptake (HCT-116 [12]): Not Active | permeability [21]: 87% | permeability [22]: 74% | permeability [23]: 0% | permeability [24]: 0% | Drug uptake (HCT-116 [25]): Not Active | Drug uptake (HCT-116 [26]): Not Active | EC50 (MCF7 [19]): > 100 µM | EC50 (HCT-116 [20]): > 100 µM

O=C(O)CNC(=O)Oc1cc(-c2oc3cc(O)cc(O)c3c(=O)c2O)ccc1O [QC-12]
half-life [1]: 3 h | half-life [2]: 10 h | half-life [3]: 0.8 h | half-life [27]: 16.9 h | half-life [28]: 0.39 h | solubility kinetic [8]: > 400 µM | solubility kinetic [9]: > 400 µM | solubility kinetic [10]: > 400 µM | permeability [21]: 6% | permeability [22]: 18% | permeability [23]: 55% | permeability [24]: 40%

O=c1c(O)c(-c2ccc(O)c(O)c2)oc2cc(O)cc(O)c12 [QUERCETIN]
half-life [1]: 7 h | half-life [2]: 10 h | half-life [3]: < 0.5 h | EC50 (DU-145): > 100 µM | EC50 (HS27): > 100 µM | Activity (HCT-116 [4]): inactive | Activity (MCF7 [29]): 21% | Activity (MCF7 [30]): 78% | solubility kinetic [8]: 100 µM (≈ 30.2 µg/mL) | Drug uptake (HCT-116 [11]): Active | Drug uptake (HCT-116 [12]): Not Active | permeability [21]: 45% | permeability [22]: 8% | permeability [23]: 16% | permeability [24]: 6% | Drug uptake (MCF7 [13]): 5% | Drug uptake (MCF7 [14]): 5% | Drug uptake (MCF7 [15]): 7% | Drug uptake (MCF7 [16]): 17% | Drug uptake (Huh-7 [31]): Not Active | Drug uptake (Huh-7 [32]): < 5% | Drug uptake (Huh-7 [33]): < 5% | EC50 (MCF7 [19]): > 100 µM | EC50 (HCT-116 [20]): > 100 µM | Drug uptake (MCF7 [34]): Active | Drug uptake (MCF7 [35]): Active | Drug uptake (MCF7 [36]): Active | Drug uptake (MCF7 [37]): Active
